Legend:
ABCG2 expression in HBEC = test: ABCG2 expression in human brain endothelial cells; format: cell-based; settings: 50 units of either cytokine; data not shown
hABCG2 = target: T1, hABCG2 (Homo sapiens, UniProt Q9UNQ0); format: cell-based; settings: empty vector-transfected HEK293; 5 μM Aβ1-40; Hoechst 33342; data not shown
T1 sequence (Q9UNQ0 1-655): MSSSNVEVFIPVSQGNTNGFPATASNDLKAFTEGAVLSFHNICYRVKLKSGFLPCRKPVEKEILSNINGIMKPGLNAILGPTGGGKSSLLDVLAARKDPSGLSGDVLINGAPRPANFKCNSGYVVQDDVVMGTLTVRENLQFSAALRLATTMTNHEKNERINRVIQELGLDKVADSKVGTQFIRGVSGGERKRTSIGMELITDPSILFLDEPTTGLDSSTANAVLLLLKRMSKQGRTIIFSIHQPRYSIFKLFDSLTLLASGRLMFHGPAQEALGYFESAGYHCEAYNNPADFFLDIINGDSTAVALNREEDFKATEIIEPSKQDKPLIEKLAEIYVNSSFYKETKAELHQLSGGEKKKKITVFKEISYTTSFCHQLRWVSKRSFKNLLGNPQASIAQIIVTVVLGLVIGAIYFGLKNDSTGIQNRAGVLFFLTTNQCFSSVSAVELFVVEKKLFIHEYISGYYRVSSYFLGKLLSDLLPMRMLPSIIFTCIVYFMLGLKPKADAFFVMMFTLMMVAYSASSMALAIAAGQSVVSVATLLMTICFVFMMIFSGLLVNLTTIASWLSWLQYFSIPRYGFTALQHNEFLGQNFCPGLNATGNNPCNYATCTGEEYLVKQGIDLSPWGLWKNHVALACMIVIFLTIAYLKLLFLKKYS

Abcg2 [1] = target: T2, Abcg2 (Mus musculus, UniProt Q7TMS5); format: in vivo
T2 sequence (Q7TMS5 1-657): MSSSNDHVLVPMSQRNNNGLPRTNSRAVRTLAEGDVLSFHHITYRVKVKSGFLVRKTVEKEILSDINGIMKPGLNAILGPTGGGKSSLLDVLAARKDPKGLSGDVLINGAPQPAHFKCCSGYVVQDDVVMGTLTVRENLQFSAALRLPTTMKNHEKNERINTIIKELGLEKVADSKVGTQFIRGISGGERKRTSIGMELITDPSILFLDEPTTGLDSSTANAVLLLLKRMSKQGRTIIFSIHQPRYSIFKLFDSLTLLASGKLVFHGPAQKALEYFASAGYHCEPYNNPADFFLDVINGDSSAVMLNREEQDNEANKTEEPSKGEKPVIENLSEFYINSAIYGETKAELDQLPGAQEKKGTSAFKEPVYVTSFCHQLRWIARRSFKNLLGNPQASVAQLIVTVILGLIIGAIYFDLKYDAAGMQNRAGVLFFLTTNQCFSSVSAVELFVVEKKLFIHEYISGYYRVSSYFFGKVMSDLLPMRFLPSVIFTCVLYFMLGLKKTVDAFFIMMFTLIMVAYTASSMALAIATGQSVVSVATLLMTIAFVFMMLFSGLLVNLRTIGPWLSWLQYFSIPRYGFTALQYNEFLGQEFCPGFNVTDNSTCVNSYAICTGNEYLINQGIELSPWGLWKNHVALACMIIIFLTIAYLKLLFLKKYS
Summary of the method: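 Peptides were Cy5.5-labeled via NHS ester kit. Adult KO/wt pairs were matched for age, sex and weight and shaved under isoflurane. Pairs received equal labeled peptide (65 or 200 μg) by tail vein. Heads were imaged live (1.5 mm resolution) at 15 min and 2, 4, 6, 8 and/or 24 h. Brains were saline-perfused and scanned ex vivo (1 mm). Excitation: 670 nm pulsed laser diode, 80 MHz, 12 ps.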

Abcg2 [2] = target: T2, Abcg2; format: in vivo; settings: after intravenous injection; brain sections stained with 6E10
Summary of the method: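 Mice received i.v. Cy5.5-labeled Aβ1–40 and underwent optical imaging, then saline perfusion. Brains were OCT-embedded and frozen-sectioned at 10 μm. Sections were immunostained with anti-Aβ 6E10 plus secondary antibody; control sections got secondary antibody only. Vessels were marked with fluorescein-labeled tomato lectin.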

Q: For IL-1β: pro-inflammatory cytokine, which “ABCG2 expression in HBEC after cytokine” value (ABCG2 expression in HBEC) is on record?
A: no changes in ABCG2 expression

Q: “Aβ1-40: Synthetic Aβ1-40 peptide purchased from Biopeptides Co., Inc” was tested. Which “effect of Aβ1-40 peptides on drug uptake in empty vector-transfected cells” value (hABCG2) did it give?
A: did not significantly affect

Q: What about the “more peptide transported into the brain in the absence of Abcg2” value (Abcg2 [1]; Abcg2 KO vs wt mice, i.v. injection of Cy5.5-labeled peptide) of the same substance?
A: 20~37%

Q: Which “ABCG2 expression in HBEC after cytokine” value (ABCG2 expression in HBEC) does the source give for TNF-α here?
A: no changes in ABCG2 expression

Q: “Cy5.5-labeled Aβ1-40: Synthetic Aβ1-40 labeled with fluorescent dye Cy5.5 using Cy5.5 Mono NHS ester kit” was tested. Which “Aβ immunofluorescence in brains of Abcg2 KO mice compared to wt mice” value (Abcg2 [2]) did it give?
A: strongly enhanced

Q: What about the “brain fluorescence concentration, Abcg2 KO vs wt animals” value (Abcg2 [1]; 65 μg/mouse i.v., two pairs of mice, data not shown) of the same substance?
A: comparatively higher
